Laboratory results from ChEMBL document CHEMBL2406989, “Design, synthesis and preliminary evaluation of a series of histone deacetylase inhibitors carrying a benzodiazepine ring” (Eur J Med Chem, 2013).
Calls of active or inactive are those of the source. The rule behind the calls is not given here.

What was measured:
[1] = system: NB-4; experiment: Induction of apoptosis in human NB4 cells assessed increase in apoptotic bodies at 1 to 2 uM using Giemsa staining by microscopic analysis; format: functional, cell-based
[2] = target: T1, Histone deacetylase (Homo sapiens) (UniProt Q13547+O15379+Q9UBN7+Q92769+Q9UQL6+Q8WUI4+Q9BY41+Q96DB2+P56524+Q9UKV0+Q969S8); experiment: Inhibition of HDAC in human NB4 cells assessed as histone H4 acetylation at 0.5 uM by densitometric analysis; format: cell-based; conditions: NB-4
Summary of the method: (§1)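 NB4 cells (1×10^5/ml) exposed 6 h to 0, 0.5, 1 or 2 μM drug (DMSO vehicle ≤0.3%). Lysed in 1% Triton X-100/1 mM PMSF/40 mM Tris-HCl pH 8.0/150 mM NaCl and sonicated. Run on 12.5% SDS-PAGE, blotted, probed with rabbit anti-acetyl-H3 or -H4 plus peroxidase secondary, ECL. Densitometry against α-tubulin, treated vs untreated, from one typical experiment.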

[3] = system: NB-4; experiment: Induction of apoptosis in human NB4 cells assessed increase in cell shrinking using Giemsa staining by microscopic analysis; format: functional, cell-based
[4] = target: Histone deacetylase; experiment: Inhibition of HDAC in human HeLa cell extract using fluor de Lys as substrate after 15 mins by fluorometric analysis; format: protein assay
[5] = system: NB-4; experiment: Induction of apoptosis in human NB4 cells assessed apoptotic cells at 2 uM using Annexin-V-Fluos and propidium iodide staining by cytofluorimetric analysis (reference value: 7.2 %); format: functional
[6] = system: K562; experiment: Antiproliferative activity against human K562 cells after 72 hrs by CellTiter-Glo assay; format: functional, cell-based; conditions: K562, 72 h
[7] = system: HCT-116; experiment: Antiproliferative activity against human HCT116 cells after 72 hrs by CellTiter-Glo assay; format: functional, cell-based; conditions: HCT-116, 72 h
[8] = system: NB-4; experiment: Cytotoxicity against human NB4 cells assessed as cell viability after 48 hrs by trypan blue exclusion test; format: functional, cell-based; conditions: NB-4, 48 h
[9] = system: NB-4; experiment: Induction of apoptosis in human NB4 cells assessed apoptotic cells at 1 uM using Annexin-V-Fluos and propidium iodide staining by cytofluorimetric analysis (reference value: 7.2 %); format: functional
[10] = system: NB-4; experiment: Induction of apoptosis in human NB4 cells assessed fragmentation using Giemsa staining by microscopic analysis; format: functional, cell-based
[11] = system: A549; experiment: Antiproliferative activity against human A549 cells after 72 hrs by CellTiter-Glo assay; format: functional, cell-based; conditions: A549, 72 h
[12] = system: NB-4; experiment: Induction of apoptosis in human NB4 cells assessed apoptotic cells at 0.5 uM using Annexin-V-Fluos and propidium iodide staining by cytofluorimetric analysis (reference value: 7.2 %); format: functional
[13] = target: T1, Histone deacetylase (Homo sapiens); experiment: Inhibition of HDAC in human NB4 cells assessed as histone H3 acetylation at 0.5 uM by densitometric analysis; format: cell-based; conditions: NB-4; summary of the method: as §1
[14] = target: T1, Histone deacetylase (Homo sapiens); experiment: Inhibition of HDAC in human NB4 cells assessed as histone H4 acetylation at 1 uM by densitometric analysis; format: cell-based; conditions: NB-4; summary of the method: as §1
[15] = system: NB-4; experiment: Induction of apoptosis in human NB4 cells after 48 hrs by Annexin V test; format: functional, cell-based; conditions: NB-4, 48 h
[16] = target: T1, Histone deacetylase (Homo sapiens); experiment: Inhibition of HDAC in human NB4 cells assessed as histone H4 acetylation after 6 hrs by Western blot/immunostaining analysis; format: cell-based; conditions: NB-4; summary of the method: as §1
[17] = target: Histone deacetylase 1 (Homo sapiens, UniProt Q13547); experiment: Inhibition of full length His-tagged human recombinant HDAC1 expressed in baculovirus system using fluor de Lys as substrate by fluorometric analysis
[18] = target: T1, Histone deacetylase (Homo sapiens); experiment: Inhibition of HDAC in human NB4 cells assessed as histone H3 acetylation at 1 uM by densitometric analysis; format: cell-based; conditions: NB-4; summary of the method: as §1
[19] = target: T2, Protein deacetylase HDAC6 (Homo sapiens, UniProt Q9UBN7); experiment: Inhibition of full length His-tagged human recombinant HDAC6 expressed in baculovirus system using fluor de Lys as substrate by fluorometric analysis
T2 sequence (Q9UBN7 whole entry): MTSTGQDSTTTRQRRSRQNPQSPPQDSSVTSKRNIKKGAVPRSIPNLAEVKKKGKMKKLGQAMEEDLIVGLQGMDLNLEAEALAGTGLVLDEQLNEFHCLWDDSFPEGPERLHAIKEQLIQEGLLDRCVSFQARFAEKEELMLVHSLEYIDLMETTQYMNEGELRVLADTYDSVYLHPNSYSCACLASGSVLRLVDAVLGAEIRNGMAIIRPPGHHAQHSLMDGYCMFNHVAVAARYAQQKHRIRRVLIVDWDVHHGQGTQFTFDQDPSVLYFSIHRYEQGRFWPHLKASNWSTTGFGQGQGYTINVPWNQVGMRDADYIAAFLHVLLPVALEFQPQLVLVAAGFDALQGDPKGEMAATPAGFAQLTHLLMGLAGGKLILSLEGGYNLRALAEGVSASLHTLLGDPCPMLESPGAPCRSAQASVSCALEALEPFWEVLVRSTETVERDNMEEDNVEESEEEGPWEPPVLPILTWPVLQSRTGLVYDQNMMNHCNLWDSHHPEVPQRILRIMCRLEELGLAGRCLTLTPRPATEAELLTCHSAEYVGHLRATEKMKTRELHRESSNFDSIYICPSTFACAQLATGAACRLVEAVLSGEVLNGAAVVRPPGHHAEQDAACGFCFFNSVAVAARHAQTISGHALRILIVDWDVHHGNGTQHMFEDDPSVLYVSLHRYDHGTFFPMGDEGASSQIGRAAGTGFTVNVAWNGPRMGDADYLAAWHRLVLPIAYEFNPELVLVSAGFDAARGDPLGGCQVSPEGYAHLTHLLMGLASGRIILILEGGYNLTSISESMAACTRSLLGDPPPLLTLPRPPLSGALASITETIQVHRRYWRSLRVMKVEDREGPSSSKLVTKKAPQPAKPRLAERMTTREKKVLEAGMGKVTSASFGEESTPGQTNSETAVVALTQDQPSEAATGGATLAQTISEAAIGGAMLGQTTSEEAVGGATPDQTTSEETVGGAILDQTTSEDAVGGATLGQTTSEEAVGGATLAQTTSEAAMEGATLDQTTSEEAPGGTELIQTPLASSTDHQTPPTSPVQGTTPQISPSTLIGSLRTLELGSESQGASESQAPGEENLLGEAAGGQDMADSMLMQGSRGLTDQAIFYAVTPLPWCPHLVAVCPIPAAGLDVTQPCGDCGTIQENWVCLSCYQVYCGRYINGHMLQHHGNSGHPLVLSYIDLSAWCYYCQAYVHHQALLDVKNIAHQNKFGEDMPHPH

[20] = target: T1, Histone deacetylase (Homo sapiens); conditions: HeLa, at 1 µM
[21] = target: T1, Histone deacetylase (Homo sapiens); experiment: Inhibition of HDAC in human NB4 cells assessed as histone H3 acetylation after 6 hrs by Western blot/immunostaining analysis; format: cell-based; conditions: NB-4; summary of the method: as §1

Histone deacetylase 1, sequence (Q13547 whole entry): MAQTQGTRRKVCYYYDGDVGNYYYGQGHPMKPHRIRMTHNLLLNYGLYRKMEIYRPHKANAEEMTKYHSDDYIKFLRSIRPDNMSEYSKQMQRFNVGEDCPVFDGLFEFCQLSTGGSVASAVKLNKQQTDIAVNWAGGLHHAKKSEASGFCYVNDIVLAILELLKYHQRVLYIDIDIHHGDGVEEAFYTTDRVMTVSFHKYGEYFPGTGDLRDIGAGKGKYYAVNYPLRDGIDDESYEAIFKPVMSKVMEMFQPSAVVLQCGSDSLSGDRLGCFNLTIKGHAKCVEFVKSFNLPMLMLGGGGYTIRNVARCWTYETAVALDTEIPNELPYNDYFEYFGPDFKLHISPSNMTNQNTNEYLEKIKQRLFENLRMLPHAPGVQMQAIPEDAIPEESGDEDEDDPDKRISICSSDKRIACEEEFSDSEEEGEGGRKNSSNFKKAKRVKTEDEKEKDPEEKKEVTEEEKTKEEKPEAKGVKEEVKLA

Structure (SMILES) | IC50 [4] | IC50 [6] | IC50 [7] | IC50 [11] | IC50 [15] | IC50 [17] | IC50 [19] | inhibition [20] | also measured
CN1C(=O)[C@@H](NC(=O)CCCCCCC(=O)NO)N=C(c2ccccc2)c2ccccc21 | 120 nM | 720 nM | 470 nM | 1440 nM | 860 nM | 550 nM | 400 nM | 88% | Activity [1]: Active; inhibition [2]: 8%; Activity [3]: Dose-dependent effect; Activity [5]: 83.4%; IC50 [8]: 460 nM; Activity [9]: 66.2%; Activity [10]: Dose-dependent effect; Activity [12]: 8.6%; inhibition [13]: 50%; inhibition [14]: 51%; inhibition [16]: Dose-dependent effect; inhibition [18]: 84%; inhibition [21]: Dose-dependent effect
CN1C(=O)CN=C(c2ccccc2)c2cc(C#CCCCCC(=O)NO)ccc21 |  | 2670 nM | 1860 nM | 2690 nM | 4090 nM | 1900 nM | 5900 nM | 36% | 
O=C(CCCCCCC(=O)N1CCN=C(c2ccccc2)c2ccccc21)NO | 180 nM | 1670 nM | 1440 nM | 2540 nM | 3990 nM | 250 nM | 1120 nM | 82% | 
C[C@@H]1N=C(c2ccccc2)c2cc(C#CCCCC(=O)NO)ccc2NC1=O | 340 nM | 1400 nM | 970 nM | 2820 nM | 3040 nM | 490 nM | 460 nM | 65% | 
CN1C(=O)C(NC(=O)CCCCCCC(=O)NO)N=C(c2ccccc2)c2ccccc21 (racemic) |  |  |  |  | 1200 nM |  |  |  | 
CN1C(=O)C(NC(=O)CCCCCCCC(=O)NO)N=C(c2ccccc2)c2ccccc21 (racemic) | 600 nM | 4590 nM | 3930 nM | 7950 nM | 4000 nM | 480 nM | 9080 nM | 57% | 
CN1C(=O)C(NC(=O)CCCCCC(=O)NO)N=C(c2ccccc2)c2ccccc21 (racemic) | 320 nM | 1840 nM | 1440 nM | 4420 nM | 2560 nM | 270 nM | 180 nM | 73% | 
CN1C(=O)CN=C(c2ccccc2)c2cc(C#CCCCC(=O)NO)ccc21 |  | 4970 nM | 2620 nM | 5950 nM | 1950 nM |  |  | 39% | 
CN1C(=O)CN=C(c2ccccc2)c2cc(C#CCCC(=O)NO)ccc21 |  | 8220 nM | 6540 nM | 10300 nM | > 5000 nM | 2750 nM | > 100000 nM | 22% | 
CN1C(=O)[C@H](NC(=O)CCCCCCC(=O)NO)N=C(c2ccccc2)c2ccccc21 | 310 nM | 1720 nM | 1070 nM | 2690 nM | > 5000 nM | 700 nM | 6500 nM | 73% | 
CN1C(=O)CN=C(c2ccccc2)c2cc(C#C/C=C/C(=O)NO)ccc21 | 160 nM | 780 nM | 460 nM | 1300 nM | 2600 nM | 440 nM | 7720 nM | 82% | 
CN1C(=O)C(NC(=O)CCCCC(=O)NO)N=C(c2ccccc2)c2ccccc21 (racemic) | 380 nM | 3280 nM | 2010 nM | 5440 nM | 1910 nM | 420 nM | > 100000 nM | 70% | 
CN1C(=O)C(N)N=C(c2ccccc2)c2cc(C#CCCCC(=O)NO)ccc21 (racemic) |  |  |  |  |  | 1090 nM | > 100000 nM |  | 
